Source: PubChem BioAssay
Only some compounds are listed: those with a hit (about 1.8% of all), similar ones and a draw of the others.
EBNA-1 inh = blocks EBNA-1 binding to DNA. inhibition, % at 14.8 µM. 300,000 tested, 0.34% active. AID 1950. EBNA-1 DNA binding, fluorescence polarization; in the data active = inhibition above about 28%
GSTO1 counter = GSTO1 inhibition, counter-screen for RBBP9 inhibitors | recombinant GSTO1, activity-based probe fluorescence polarization | inhibition, % at 5.96 µM | 300,000 tested, 1.1% active;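 active = inhibition above the campaign mean inhibition plus 3 SD, cut at about 35% in these data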;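 note: 0% = GSTO1-1 with DMSO and 100% = wells lacking GSTO1-1 enzyme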
Target sequence (P78417 whole entry, looked up): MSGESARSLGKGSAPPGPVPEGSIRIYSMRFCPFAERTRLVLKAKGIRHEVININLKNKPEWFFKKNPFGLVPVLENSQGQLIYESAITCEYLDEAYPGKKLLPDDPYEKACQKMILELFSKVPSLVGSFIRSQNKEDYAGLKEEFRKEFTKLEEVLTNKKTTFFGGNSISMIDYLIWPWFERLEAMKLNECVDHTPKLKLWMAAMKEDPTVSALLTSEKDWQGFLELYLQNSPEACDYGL
procasp3 activ = activates human procaspase-3 | AID 463141 | P42574 | activation, % at 8.5 µM | 330,000 tested, 0.11% active | recombinant procaspase-3 D3A, Ac-DEVD-pNA absorbance 405 nm;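 active = activation above the mean of all tested compounds plus 3 SD, cut at about 21% in these data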;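 note: 0% = DMSO alone and 100% = DMSO wells spiked with extra 5 µM PC-3 D3A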
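assay system = Procaspase-3 D3A mutant | signal = absorbance at 405 nm, 0 and 120 min | times = 1 h preincubation plus 2 h reaction at 25 °C | repeats = single replicate | read-out = % activation between DMSO and enzyme-spiked controls | medium = Zinc-free HEPES saline buffer with Triton X-100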
Apaf1 inhib = inhibitors of human Apaf-1 apoptosome; O14727; inhibition, % at 20 µM; reconstituted apoptosome caspase-3 activity, DEVD-Rh110 fluorescence; 330,000 tested, 0.71% active; active = inhibition of at least 40% at 20 µM;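 note: plate controls were DMSO wells for no effect and DEVD-CHO caspase inhibitor wells for full effect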
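Material: biochemical Apaf-1 apoptosome reconstitution. Medium: Hepes buffer, pH 7.5. Also added: cytochrome c activation, bis-DEVD rhodamine 110 substrate. Timing: 30 min compound preincubation, 50 min activation, room temperature. Measured by: rhodamine 110 fluorescence at Ex 480/Em 540 nm.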
ZTA DNA inh = blocks Epstein-Barr virus ZTA, an EBNA-1 counter-screen; P03206; ZTA-DNA binding, fluorescence polarization; inhibition, % at 11 µM; 320,000 tested, 0.15% active; AID 2234; in the data active = inhibition above about 33%
procasp7 counter = counter-screen: procaspase-7 (human) activation. P55210. recombinant procaspase-7, Ac-DEVD-pNA absorbance 405 nm; D23A/D198A/D206A triple mutant, cannot self-cleave; scale: DMSO 0, 5 µM enzyme 100. activation, % at 8.5 µM. 330,000 tested, 0.093% active. AID 463210;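 active = percent activation above the screen-wide mean plus 3 SD, cut at about 25% in these data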
Target sequence (P55210 whole entry D23A/D198A/D206A): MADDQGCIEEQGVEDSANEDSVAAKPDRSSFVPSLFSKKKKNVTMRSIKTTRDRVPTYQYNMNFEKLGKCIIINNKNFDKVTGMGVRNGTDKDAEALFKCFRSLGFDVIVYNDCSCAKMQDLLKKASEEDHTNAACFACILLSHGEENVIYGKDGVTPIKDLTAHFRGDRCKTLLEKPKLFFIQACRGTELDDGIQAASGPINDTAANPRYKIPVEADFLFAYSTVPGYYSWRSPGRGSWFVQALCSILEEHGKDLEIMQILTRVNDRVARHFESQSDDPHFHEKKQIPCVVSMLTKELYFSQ
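Material: Procaspase-7 triple mutant (PC-7 D3A) | Quantity: 2 µM procaspase-7 mutant as dispensed | Reagent: DEVD-pNA substrate | Times: 1 h preincubation, 2 h reaction | Technique: 405 nm absorbance of p-nitroaniline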
GSTO1 confirm = confirmation of human GSTO1 inhibitors | shares compounds with GSTO1 counter | recombinant GSTO1, probe fluorescence polarization | inhibition, % at 5.96 µM | 2,400 tested, 54% active | AID 2176;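 active = inhibition above the primary screen's cutoff, its mean inhibition plus 3 SD, cut at about 35% in these data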;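 note: loss of polarization as inhibitors block binding of rhodamine sulfonate ester activity probe; 0% = GSTO1 with DMSO and 100% = wells lacking GSTO1 enzyme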
GSTO1 recomb ABPP = GSTO1 (human) inhibition by gel ABPP; shares compounds with GSTO1 counter; recombinant GSTO1, gel ABPP SE-Rh probe fluorescence; inhibition, % at 1 µM; 130 tested, 30% active; AID 463110;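 active = inhibition of the enzyme GSTO1 above about 75%, limit read from the data; inactive = inhibition below that limit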
Active calls of the source: *; i = inactive; x = no result given.

SMILES | EBNA-1 inh | GSTO1 counter | procasp3 activ | Apaf1 inhib | ZTA DNA inh | procasp7 counter | GSTO1 confirm | others
COc1ccc2c(c1)CCN(C(=O)CCl)C2C1C(=O)CCCC1=O (configuration not stated) | -6 | 40* | 5 | -8 | -13 | -3 | 81* | GSTO1 recomb ABPP=35
COc1ccc(NC(=S)NNc2ccc(S(=O)(=O)Nc3ccccc3C(=O)O)cc2[N+](=O)[O-])cc1 | 5 | 67* | -7 | 16 | 6 | -29 | 80*
O=C(c1[nH]ncc1-c1cccc(Br)c1)C1CO1 (configuration not stated) | 2 | 82* | -1 | 7 | -3 | -3 | 90* | GSTO1 recomb ABPP=71
O=C1NN(c2ccccc2)C(=O)/C1=C\c1coc2ccc(O)cc2c1=O | -2 | 50* | -12 | 5 | -1 | -17 | 36*
COc1ccc(-n2c(C)cc(/C=C3\C(=O)NN(c4ccccc4)C3=O)c2C)cc1 | 4 | -6 | -4 | -1 | 14 | -2 | x
Cc1ccc(N(CCC#N)C(=O)CCl)cc1C | 3 | 93* | -1 | -8 | 8 | 7 | 90* | GSTO1 recomb ABPP=18
CC(C)N(C(=O)[C@H]1CC(CC(=O)NC(C)(C)C)C(=O)N2CCc3c([nH]c4ccccc34)[C@]12C)C(C)C (some centres not stated) | x | x | 1 | 13 | x | 3 | x
Cc1cc(C)nc(SCc2nnc(SCC(=O)Nc3nc(-c4ccccc4)cs3)n2C)n1 | 4 | 19 | -3 | 20 | 18 | 0 | x
Cc1ccc(S(=O)(=O)N(C(=O)c2ccncc2)c2ccc(OC(=O)c3ccncc3)c3ccccc23)c(C)c1 | 1 | 55* | -19 | 18 | -18 | -35 | 9
COC(=O)c1ccc(N/C(=N/S(=O)(=O)c2ccccc2)c2ccccc2)cc1 | -2 | -6 | 7 | -3 | 6 | 7 | x
CC1=C(C(=O)OCc2ccccc2)C(c2ccccc2OS(=O)(=O)c2ccccc2[N+](=O)[O-])NC(=O)N1CCCC(=O)O (configuration not stated) | -7 | 58* | -1 | 24 | 4 | 2 | 63*
COc1cccc(CNc2nc3ccccc3n2CCN2CCCCC2)c1OC | 2 | 5 | 3 | 7 | -3 | 2 | x
CCCCC(=O)c1ccc(O)cc1 | 2 | -3 | -3 | -22 | 18 | -2 | x
CCCS(=O)(=O)c1ccc(COC(=O)Cc2ccc([N+](=O)[O-])cc2)cc1 | 2 | 3 | 5 | 2 | 6 | -9 | x
COCCN(C(=O)CCC(=O)Nc1cc(C)on1)C(C(=O)NC1CCCC1)c1ccccc1C (configuration not stated) | -9 | -6 | 0 | -4 | 10 | 15 | x
O=C(CNC(=O)c1ccccc1)NCCc1ccc(O)c(O)c1 | -8 | 75* | -20 | 2 | -5 | -32 | 7
COc1cccc(-c2cc(C(=O)Nc3cnn(Cc4ccccc4C)c3)no2)c1 | 26 | -3 | 1 | -9 | 12 | -11 | x
Cc1ccc2oc(=O)c(/C=C(\O)c3cccs3)nc2c1 | -4 | 40* | -8 | -21 | 9 | -23 | 7
NS(=O)(=O)c1ccc(N2N=C(c3ccc(Br)cc3)CC2c2ccc(F)cc2)cc1 (configuration not stated) | 5 | -12 | 3 | 26 | 17 | 20 | x
CCCC(C)C(=O)Nc1nnc(CCc2ccccc2)s1 (configuration not stated) | 5 | 4 | 3 | 1 | -5 | -3 | x
O=C(N/N=C/c1ccc(O)c(O)c1O)/C(=C/c1ccc([N+](=O)[O-])cc1)NC(=O)c1ccccc1 | -3 | 54* | -26 | 36 | -13 | -32 | 1
O=[N+]([O-])c1cc([N+](=O)[O-])c2cc3ccccc3nc2c1 | -5 | 39* | 0 | 25 | 12 | -3 | 10
CCc1ccc2nc(N(CCCN(C)C)C(=O)c3ccc(S(=O)(=O)N4CCCC4)cc3)sc2c1 | 1 | -6 | 8 | 5 | 0 | 11 | x
Cc1cccc(CC(=O)Nc2ccon2)c1 | 11 | 59* | -3 | -278 | 4 | 8 | 6
Cc1ccc(C(=O)NCC(=O)OCn2nnc3ccccc3c2=O)cc1 | x | x | 0 | -6 | 1 | -14 | x
SMILES | EBNA-1 inh | GSTO1 counter | procasp3 activ | Apaf1 inhib | ZTA DNA inh | procasp7 counter | GSTO1 confirm | others
N#CCc1ccc(NC(=O)c2cc(S(=O)(=O)N3CCOCC3)ccc2Cl)cc1 | 7 | 2 | 6 | 0 | 13 | 3 | x
O=C1C(Cl)=C(NS(=O)(=O)c2ccc([N+](=O)[O-])cc2)C(=O)c2ccccc21 | -2 | 100* | -8 | 31 | 11 | -10 | 88*
CCOC(=O)c1sc(N2N=C(C)/C(=C\c3ccc(OCC(=O)OC)cc3)C2=O)nc1C | 2 | 39* | 2 | 21 | -27 | -9 | 13
CC(=O)Oc1ccc(-c2cc3ccccc3oc2=O)cc1 | -8 | 2 | 2 | -6 | -2 | 6 | x
O=P(O)(Cc1ccccc1)Cc1ccccc1 | -3 | 47* | -8 | 0 | 14 | 0 | 3
O=c1[nH]cnc2cc(-c3ccc(Br)cc3)sc12 | 1 | 15 | 5 | -3 | 13 | -7 | x
COc1ccc(N(CC(=O)Nc2ccccc2C(=O)N2CCCC2)S(C)(=O)=O)cc1 | 6 | 5 | -4 | 3 | -10 | -8 | x
Cc1nnc(N/N=C/c2ccc(O)c([N+](=O)[O-])c2)[nH]c1=O | 1 | 8 | -5 | 0 | -3 | 1 | x
C[C@@H](NCCc1ccc(O)cc1)[C@@H](O)c1ccc(O)cc1 | 10 | 1 | 5 | -6 | -3 | 2 | x
CNCc1ccccc1Sc1ccc(O)c(O)c1 | 7 | 74* | -15 | x | 10 | -18 | 71*
COc1cc(CNc2ccc(O)cc2)cc(Br)c1OCc1ccccc1 | 4 | 53* | -13 | 20 | -7 | -9 | 1
O=[N+]([O-])c1ccc(Oc2ccc(S(=O)(=O)Nc3ccccc3)cc2)cc1 | 12 | 0 | -6 | 9 | 11 | 1 | x
CN(C)C(=O)c1cc(C(=O)c2ccccc2)c[nH]1 | -5 | 67* | 6 | 6 | 3 | 1 | 2
CN(C)Cc1cc(O)c(CN(C)C)cc1O | 9 | 53* | -3 | 65* | 5 | -9 | 11
COc1cc(CN2CCNC(=O)C2CC(=O)NCCCC2CCCC2)cc(OC)c1 (configuration not stated) | 3 | 4 | 4 | 5 | -7 | -12 | x
CCOc1ccc(/C=N/Nc2ccccc2)cc1 | 19 | 41* | 2 | 12 | -2 | -3 | 16
NC(=O)N/N=C/c1coc2ccc(O)cc2c1=O | -4 | 70* | 7 | 5 | -1 | 4 | 20
Cc1ccc(S(=O)(=O)c2c(N)n(CCCO)c3nc4ccccc4nc23)cc1 | 4 | 60* | 2 | 18 | -2 | -8 | 9
